SENP7 block: SENP7 protease inhibition. inhibition, % at 5 µM. recombinant SENP7, Z-RLRGG-aminoluciferin luminescence, 40 min. Q9BQF6. 1.5% of 330,000 active;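 active = inhibition above about 50% at the single test dose, limit read from the data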;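 also: plate controls were DMSO with enzyme for no effect and no enzyme buffer wells for full effect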
Target sequence (Q9BQF6 706-1050 limits assumed): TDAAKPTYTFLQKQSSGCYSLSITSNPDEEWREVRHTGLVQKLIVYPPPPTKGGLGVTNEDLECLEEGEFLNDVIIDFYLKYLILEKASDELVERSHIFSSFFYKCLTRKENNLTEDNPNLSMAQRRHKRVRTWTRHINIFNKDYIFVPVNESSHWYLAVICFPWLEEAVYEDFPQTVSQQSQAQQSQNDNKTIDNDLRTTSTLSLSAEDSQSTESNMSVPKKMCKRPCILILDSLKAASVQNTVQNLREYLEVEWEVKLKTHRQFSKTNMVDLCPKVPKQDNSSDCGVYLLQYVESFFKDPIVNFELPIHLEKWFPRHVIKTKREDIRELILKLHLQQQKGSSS
SENP8 block-1: inhibitors of human SENP8 protease | 0.64% of 360,000 active | recombinant SENP8, Nedd8 substrate fluorescence | inhibition, % at 20 µM; in the data active = inhibition mostly above about 40%, no sharp cut-off; inactive = mostly below about 27%
Apaf-1 inh: blocks human Apaf-1 apoptosome activity. reconstituted apoptosome caspase-3 activity, DEVD-Rh110 fluorescence. inhibition, % at 20 µM. O14727. 0.71% of 330,000 active; active = inhibition of at least 40% at 20 µM;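 also: plate controls were DMSO wells for no effect and DEVD-CHO caspase inhibitor wells for full effect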
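Material: biochemical Apaf-1 apoptosome reconstitution. Medium: Hepes buffer, pH 7.5. Also added: cytochrome c activation, bis-DEVD rhodamine 110 substrate. Timing: 30 min compound preincubation, 50 min activation, room temperature. Measured by: rhodamine 110 fluorescence at Ex 480/Em 540 nm.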
SENP1 inh: SENP1 (human) catalytic domain inhibition. 0.21% of 360,000 active. Q9P0U3. inhibition, % at 10 µM. recombinant SENP1 catalytic domain, CyPet-SUMO1-YPet FRET cleavage;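 active = inhibition at least 30% at 10 µM, raw YFP signal under a set limit, fluorescence ratio 0.5 to 1.5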;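 also: 0% = enzyme with DMSO and 100% = no enzyme wells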
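Material – human SENP1 catalytic domain · Input – SENP1 enzyme, 20 pM final · Compound dosing – single concentration of 10 µM compound, 0.5% DMSO final · Timing – enzyme reaction for 50 min at room temperature, dark · Measured by – FRET fluorescence in CFP and YFP emission channels · Control set – no-enzyme wells low, DMSO-plus-enzyme wells high control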
SENP8 block-2: SENP8 protease inhibition | 1.2% of 330,000 active | purified SENP8, Z-RLRGG-aminoluciferin cleavage, luminescence | Q96LD8 | AID 2540 | inhibition, % at 10 µM; in the data active = inhibition above about 50%
SENP6 block: SENP6 protease inhibition; Q9GZR1; Recombinant SENP6 catalytic domain, aminoluciferin luminescence; inhibition, % at 10 µM; 1.8% of 330,000 active; AID 2599;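 active = inhibition above about 50% at the single tested dose, limit read from the data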;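 also: plate controls were DMSO wells with enzyme for no effect and DMSO wells lacking enzyme for full effect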
SENP8 confirm: confirmation of human SENP8 protease inhibitors; Recombinant SENP8, Z-RLRGG-aminoluciferin luminescence, 60 min; inhibition, % at 12.5 µM; AID 488912; shares compounds with SENP7 block; 40% of 6,200 active;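 active = mean inhibition across replicates above about 50%, limit read from the data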
SENP6 conf: human SENP6 inhibition, confirmed; shares compounds with SENP7 block; recombinant SENP6, Z-RLRGG-aminoluciferin luminescence; inhibition, % at 12.5 µM; 58% of 6,200 active
SENP7 confirm: confirmation of human SENP7 protease inhibitors; inhibition, % at 12.5 µM; shares compounds with SENP7 block; 69% of 6,200 active; recombinant SENP7, Z-RLRGG-aminoluciferin luminescence, 40 min
Casp3 select: inhibits human caspase-3 in SENP selectivity test; purified caspase-3, Z-DEVD-aminoluciferin luminescence, 60 min; shares compounds with SENP7 block; AID 488918; inhibition, % at 12.5 µM; 60% of 6,200 active;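 active = mean inhibition above about 50%, limit read from the data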;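 also: plate controls were enzyme with DMSO for no effect and wells without caspase-3 for full effect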
Target sequence (P42574 28-227 limits assumed): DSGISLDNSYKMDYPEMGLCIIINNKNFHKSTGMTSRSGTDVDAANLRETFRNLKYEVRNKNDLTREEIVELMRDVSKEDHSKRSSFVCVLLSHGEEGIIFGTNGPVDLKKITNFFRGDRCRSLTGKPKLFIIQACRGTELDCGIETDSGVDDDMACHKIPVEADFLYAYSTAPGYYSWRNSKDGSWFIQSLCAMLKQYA
Luc interf: counter-screen for SENP inhibitors: luminescence interference; Pre-incubated SENP8/Z-RLRGG-aminoluciferin, luciferase luminescence interference; 39% of 6,200 active; inhibition, % at 12.5 µM; shares compounds with SENP7 block;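 active = mean inhibition above about 50% when retested at one dose, limit read from the data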;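 also: plate controls were DMSO wells with completed reaction for no effect and substrate without enzyme for full effect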
* marks the source's active call; other numbers are inactive results. Hits are enriched below; roughly 2.9% of the tested compounds scored in any of these assays.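 The calls were made as follows, unless noted: active = mean inhibition above about 50% in the one-dose retest (limit read from the data); inactive = the rest.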

O=C(C[C@H]1CC[C@H]2[C@@H](COC[C@@H](O)CN2S(=O)(=O)c2ccc(F)cc2)O1)N[C@@H]1CCN(Cc2ccccc2)C1 was read as SENP8 block-1 18 and SENP1 inh -1.
For COc1ccc(NC(=O)C2(C)CCN2CCOc2ccc(C)cc2)cc1OC (stereo unspecified) the results were SENP8 block-1 13 and SENP1 inh 4.
COC(=O)C[C@@H]1C[C@@H]2c3cc(NS(=O)(=O)c4ccc(F)cc4)ccc3O[C@@H]2[C@H](CO)O1 was read as SENP8 block-1 16 and SENP1 inh -3.
`O=C(/C=C/c1ccccc1)Nc1cccnc1` gave SENP7 block 76*, SENP8 block-1 7, Apaf-1 inh 0, SENP1 inh 4, SENP8 block-2 51*, SENP6 block 66*, SENP8 confirm -19, SENP6 conf 57*, SENP7 confirm 90*, Casp3 select 84* and Luc interf 72*.
Screening N#Cc1c(Nc2ccc(Cl)cc2)s[nH]c1=O returned SENP7 block 25, SENP8 block-1 -23, Apaf-1 inh -6, SENP1 inh -44, SENP8 block-2 47, SENP6 block 59*, SENP8 confirm 56*, SENP6 conf 49, SENP7 confirm 85*, Casp3 select 69* and Luc interf 39.
For O=C(O)c1ccc(N/N=C/c2ccc(C(F)(F)F)cc2)cc1 the results were SENP7 block 98*, SENP8 block-1 -76, Apaf-1 inh 12, SENP1 inh -8, SENP8 block-2 96*, SENP6 block 101*, SENP8 confirm 99*, SENP6 conf 99*, SENP7 confirm 102*, Casp3 select 94* and Luc interf 98*.
O=C(COc1ccc2c(c1)OCO2)Nc1ccc(Cl)cn1 was read as SENP7 block 13, SENP8 block-1 -2, Apaf-1 inh 17, SENP1 inh -1, SENP8 block-2 -2 and SENP6 block 17.
O=C(c1ccco1)[C@@H]1[C@@H]2C(=O)N(c3ccc(Br)cc3)C(=O)[C@@H]2C2c3ccccc3C=CN21 (stereo partly specified) was read as SENP8 block-1 -103 and SENP1 inh -26.
COc1ccc(CC(=O)NNC2=Nc3cccc4cccc2c34)cc1OC was read as SENP7 block 4, SENP8 block-1 -47, Apaf-1 inh -1, SENP1 inh -144, SENP8 block-2 7 and SENP6 block 15.
CCCn1c(/C=C/c2ccccc2)nc2ccccc21 was read as SENP7 block 70*, SENP8 block-1 -305, Apaf-1 inh 1, SENP1 inh 1, SENP8 block-2 62*, SENP6 block 72*, SENP8 confirm 86*, SENP6 conf 84*, SENP7 confirm 95*, Casp3 select 75* and Luc interf 81*.
For CCOC(=O)c1cc(C(=O)Nc2cccc(C)c2)nn1C the results were SENP7 block 59*, SENP8 block-1 7, Apaf-1 inh -4, SENP1 inh 3, SENP8 block-2 31, SENP6 block 40, SENP8 confirm 46, SENP6 conf 43, SENP7 confirm 78*, Casp3 select 72* and Luc interf 58*.
O=C1/C(=C\c2ccc(O)cc2)SC(=S)N1/N=C/c1ccc(O)cc1 was read as SENP7 block 83*, SENP8 block-1 24, Apaf-1 inh -12, SENP1 inh 77*, SENP8 block-2 90*, SENP6 block 98*, SENP8 confirm 16, SENP6 conf 10, SENP7 confirm 44, Casp3 select 48 and Luc interf 57*.
For Cc1cc(C)c2nc(NC(=O)c3ccco3)sc2c1 the results were SENP7 block 80*, SENP8 block-1 -214, Apaf-1 inh 6, SENP1 inh 1, SENP8 block-2 80*, SENP6 block 76*, SENP8 confirm 11, SENP6 conf 73*, SENP7 confirm 92*, Casp3 select 61* and Luc interf 16.
Screening COc1ccc(NC(=S)N(CCO)Cc2cc3c(C)cc(C)cc3[nH]c2=O)cc1 returned SENP7 block 8, SENP8 block-1 8, Apaf-1 inh -19, SENP1 inh 0, SENP8 block-2 2, SENP6 block 89*, SENP8 confirm -24, SENP6 conf -17, SENP7 confirm -6, Casp3 select -9 and Luc interf -4.
Screening COc1cccc(NC(=O)Nc2cccc(C(=O)O)c2)c1 returned SENP7 block 93*, SENP8 block-1 0, Apaf-1 inh -6, SENP1 inh 3, SENP8 block-2 90*, SENP6 block 7, SENP8 confirm 95*, SENP6 conf 95*, SENP7 confirm 101*, Casp3 select 90* and Luc interf 94*.
For O=c1cc(-c2ccccc2)nc2cc(-c3ccc(F)cc3)[nH]n12 the results were SENP7 block 43, SENP8 block-1 -488, Apaf-1 inh 8, SENP1 inh -16, SENP8 block-2 79*, SENP6 block 87*, SENP8 confirm -4, SENP6 conf 2, SENP7 confirm 4, Casp3 select 12 and Luc interf 2.
Screening Cc1csc(SC(C)C(=O)Nc2ccccc2C)n1 (stereo unspecified) returned SENP7 block 7, SENP8 block-1 -2, Apaf-1 inh -4, SENP1 inh 2, SENP8 block-2 2 and SENP6 block 6.
`O=C(NC1CCN(Cc2ccccc2)CC1)c1[nH]c(C(F)(F)F)nc1-c1ccccc1` gave SENP8 block-1 17 and SENP1 inh 1.
Screening COC(=O)c1ccc(COn2nnc3ccccc32)cc1 returned SENP7 block 52*, SENP8 block-1 13, Apaf-1 inh -3, SENP1 inh -2, SENP8 block-2 37, SENP6 block 56*, SENP8 confirm 34, SENP6 conf 32, SENP7 confirm 76*, Casp3 select 70* and Luc interf 34.
